# PAFAH1B2 inh: blocks human PAF acetylhydrolase 1b catalytic subunit 2; recombinant PAFAH1B2, FP-rhodamine activity probe, fluorescence polarization; inhibition, % at 3.39 µM; P68402; 1.2% of 340,000 active;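 active means inhibition above the mean of all tested compounds plus 3 SD, cut at about 24% in these data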;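 further: 0% = enzyme with DMSO and 100% = wells lacking PAFAH1B2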
# mABHD4 FP: ABHD4 (mouse) inhibition, primary FP screen | purified mABHD4, FP-Rh probe fluorescence polarization | 0.54% of 370,000 active | inhibition, % at 8.92 µM | AID 720543;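 active means inhibition exceeding the mean over every tested compound plus 3 SD, cut at about 30% in these data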;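 further: 0% = plate median of compound wells and 100% = S159A mutant with DMSO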
# Target sequence (Q8VD66 whole entry, looked up): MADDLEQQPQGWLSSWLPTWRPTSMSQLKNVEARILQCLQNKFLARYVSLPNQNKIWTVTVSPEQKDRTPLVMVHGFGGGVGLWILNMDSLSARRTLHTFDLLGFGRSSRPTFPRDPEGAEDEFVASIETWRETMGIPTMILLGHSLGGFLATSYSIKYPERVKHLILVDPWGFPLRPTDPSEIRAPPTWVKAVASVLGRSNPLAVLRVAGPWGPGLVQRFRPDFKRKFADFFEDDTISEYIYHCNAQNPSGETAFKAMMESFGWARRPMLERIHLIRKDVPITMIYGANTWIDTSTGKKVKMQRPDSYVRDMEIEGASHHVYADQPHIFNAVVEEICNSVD
#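 Doses – 8.92 µM, single dose · Material – wild-type mouse ABHD4 protein · Replication – single well per compound (singlicate) · Measure – percent inhibition of probe binding, normalized to plate controls · Schedule – 45 min compound pre-incubation plus 60 min probe step, 25 °C · Detection – fluorescence polarization with parallel and perpendicular emission, 525/598 nm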
# pPAFAH FP inh: inhibitors of human plasma PAF acetylhydrolase (pPAFAH); Q13093; recombinant pPAFAH, FP-rhodamine probe fluorescence polarization; inhibition, % at 3.39 µM; 1.5% of 330,000 active; AID 463082;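 active means inhibition above the mean inhibition across the screen plus 3 SD, cut at about 25% in these data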;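 further: inhibitors block binding of the rhodamine activity-based probe so polarization drops; 0% = enzyme with DMSO and 100% = wells lacking pPAFAH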
# PAFAH2 FP inh: inhibitors of human PAFAH2; Q99487; recombinant PAFAH2, FP-rhodamine activity probe, fluorescence polarization; inhibition, % at 3.39 µM; 0.99% of 340,000 active;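 active means inhibition above the mean over all tested compounds plus 3 SD, cut at about 30% in these data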;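 further: inhibitors block probe labeling of enzyme so polarization drops; 0% = enzyme with DMSO and 100% = wells lacking PAFAH2 protein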
# PAFAH1B3 FP inh: blocks human PAF acetylhydrolase 1B catalytic subunit 3. Q15102. recombinant PAFAH1B3, FP-rhodamine probe, fluorescence polarization. inhibition, % at 3.39 µM. 0.28% of 340,000 active;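 active means inhibition above the screen-wide average of all tested compounds plus 3 SD, cut at about 25% in these data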;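 further: 0% = enzyme with DMSO only and 100% = wells lacking PAFAH1B3 protein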
# Target sequence (Q15102 whole entry, looked up): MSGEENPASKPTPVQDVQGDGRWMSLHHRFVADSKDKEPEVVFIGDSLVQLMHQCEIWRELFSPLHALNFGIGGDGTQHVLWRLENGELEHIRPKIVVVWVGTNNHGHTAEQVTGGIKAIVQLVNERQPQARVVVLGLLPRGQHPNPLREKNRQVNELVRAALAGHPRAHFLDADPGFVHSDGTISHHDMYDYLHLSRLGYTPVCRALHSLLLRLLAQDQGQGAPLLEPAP
# HTRA1 inhibitor: blocks human HTRA1 serine peptidase. Q92743. recombinant HTRA1, FP-rhodamine activity-based probe, fluorescence polarization. 0.5% of 340,000 active. inhibition, % at 5.96 µM; in the data active means inhibition above about 36%;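 further: 0% = enzyme with DMSO and 100% = wells lacking enzyme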
# PAFAH2 FP conf: PAFAH2 (human) inhibition, confirmed | shares compounds with PAFAH2 FP inh | recombinant PAFAH2, FP-rhodamine activity probe, fluorescence polarization | inhibition, % at 3.39 µM | 65% of 2,300 active | AID 493030;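 active means mean inhibition over three repeats above a set limit taken from the earlier primary screen, cut at about 30% in these data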;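 further: inhibitor blocks binding of rhodamine activity probe so polarization falls; 0% = enzyme with DMSO and 100% = wells lacking PAFAH2 protein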
# An asterisk follows results filed as active; nt = no result given. The list is not random: actives were taken first. Their share in the collection is about 2.8%.
SMILES,PAFAH1B2 inh,mABHD4 FP,pPAFAH FP inh,PAFAH2 FP inh,PAFAH1B3 FP inh,HTRA1 inhibitor,PAFAH2 FP conf
C[C@@H]1CCN(C2CC2)S(=O)(=O)c2c(cccc2N2CCC[C@H]2C)O1,nt,-2.0,nt,nt,nt,nt,nt
Cc1nc2ccc(C(=O)OCc3nnc(-c4ccccc4)o3)cc2nc1C,9.3,-5.8,nt,34.8*,14.4,3.7,17.9
CCN1C(=O)c2ccc(-c3nc4ccccc4c(=O)o3)cc2C1=O,2.0,1.7,-2.7,34.9*,10.6,0.4,62.8*
C=CCN1C(=O)[C@@H](CC(=O)NCCCOCCCC)[C@]2(C(=O)OC)CCCCC=C12,nt,1.5,nt,nt,nt,nt,nt
Cc1ccc(NC(=O)COC(=O)/C=C/c2ccco2)cc1S(=O)(=O)N(C)C,0.3,-1.1,10.8,69.7*,2.2,-11.7,77.0*
Cc1ccc(NC(=O)COC(=O)c2ccc(CN3CCCC3=O)cc2)cc1C,0.4,6.1,nt,91.8*,8.6,0.9,84.6*
O=C(NCc1ccc(F)c(F)c1)C1CCC(CNS(=O)(=O)c2cccc3cccnc23)CC1 (stereo unspecified),nt,-8.9,nt,nt,nt,nt,nt
Cc1ccc(NC(=O)COC(=O)c2cccc(N3C(=O)c4ccccc4C3=O)c2)cc1,3.1,-1.8,10.6,38.1*,1.8,-4.9,26.8
O=C(COC(=O)c1cc(S(=O)(=O)N2CCCC2)ccc1O)Nc1ccc(F)cc1F,8.2,1.7,0.3,42.3*,-0.2,3.3,20.7
CCc1csc(N2[C@H](CN(CCOC)S(=O)(=O)c3ccccc3[N+](=O)[O-])[C@H](c3ccccc3)[C@@H]2CO)n1,nt,4.9,nt,nt,nt,nt,nt
Cc1cc(C(F)(F)F)c(C#N)c(SCC(=O)Nc2nc3cc(Br)ccc3s2)n1,-28.5,-1.6,-1.3,-54.0,-57.3,-13.2,nt
COc1ccccc1/C=C/C(=O)OCC(=O)Nc1ccc2c(c1)OCO2,-0.3,6.4,16.2,79.4*,6.9,-0.1,85.5*
CC1CCCCC1NC(=O)COC(=O)/C=C/c1ccco1 (stereo unspecified),5.5,1.9,7.9,83.7*,12.9,7.9,73.8*
COC(=O)[C@H](C(C)C)N(Cc1cn(Cc2ccccc2)nn1)S(=O)(=O)c1ccccc1Br,nt,-1.2,nt,nt,nt,nt,nt
C[C@H]1CCCN1c1ccc2c(c1)O[C@@H]1CCN(C1)S2(=O)=O,nt,0.4,nt,nt,nt,nt,nt
Cc1noc(C)c1COc1ccc(C(=O)OCC(=O)Nc2cccc(S(=O)(=O)N3CCOCC3)c2)cc1,0.7,-26.4,7.8,72.2*,-0.9,-13.9,64.5*
CS(=O)(=O)Oc1ccc(Br)c2cccnc12,14.9,3.3,0.1,2.0,9.7,7.0,nt
N#Cc1ccc(OCC(=O)OCC(=O)c2ccccc2)cc1,7.2,-5.0,19.9,-4.6,12.2,7.1,nt
CCOC(=O)CNC(=O)N(C)[C@H]1C[C@H]2c3[nH]c4c(-c5cccc(C)c5)cccc4c3CCN2C(=O)[C@H]1[C@H](C)O,nt,9.3,nt,nt,nt,nt,nt
CCS(=O)c1ccccc1C(=O)OCC(=O)Nc1cccc(S(=O)(=O)N2CCCCC2)c1 (stereo unspecified),0.0,-1.6,-2.5,58.7*,-7.2,-5.3,53.4*
Cc1cnc(C(=O)OCC(=O)Nc2ccc(C)c(S(=O)(=O)N(C)C)c2)cn1,-1.4,-0.5,-3.1,4.6,8.2,-3.2,nt
COc1cccc(C(=O)COC(=O)c2ccc(NC(C)=O)cc2)c1,4.3,0.2,-2.8,37.2*,8.0,-5.1,32.1*
O=S1(=O)c2c(cccc2N2CCSCC2)Oc2ccccc2CN1Cc1cn(Cc2cccc(F)c2)nn1,nt,0.7,nt,nt,nt,nt,nt
Cc1cc(O)ccc1Nc1cc(-c2cccc(N(C)C)c2)ncn1,nt,5.7,nt,nt,nt,nt,nt
COc1cc(NC(=O)c2cccnc2)ccc1NC(=O)c1ccccc1Cl,-1.2,4.9,6.7,1.1,2.2,-2.4,nt
SMILES,PAFAH1B2 inh,mABHD4 FP,pPAFAH FP inh,PAFAH2 FP inh,PAFAH1B3 FP inh,HTRA1 inhibitor,PAFAH2 FP conf
COc1ccc(C(=O)OCC(=O)c2ccc[nH]2)cc1,-2.7,-15.3,3.7,39.9*,-1.6,6.4,30.7*
CCc1ccccc1NC(=O)c1cc([N+](=O)[O-])ccc1N1CCOCC1,2.7,1.2,0.5,1.0,3.1,-0.4,nt
O=C(COC(=O)c1ccco1)Nc1cc(S(=O)(=O)N2CCOCC2)ccc1Cl,5.7,-1.1,-0.3,57.7*,7.7,-4.8,34.8*
COc1ccccc1CCC(=O)OCC(=O)Nc1cccc(S(=O)(=O)N2CCCCC2)c1,1.2,-2.3,16.6,7.3,-2.0,-22.8,nt
COc1ccc(C(=O)Nc2cc(Cl)ccc2OC(=O)c2ccc(OC)cc2)cc1,-0.2,nt,2.2,45.0*,2.5,-4.5,35.3*
CC(C)(C)N/N=C1\CC(c2ccccc2)Oc2ccccc21 (stereo unspecified),0.9,-4.2,2.0,0.3,2.4,1.0,nt
NC(=S)N/N=C/c1ccc2ccccc2c1,3.7,-0.8,-4.3,0.4,-1.8,0.7,nt
CCOc1ccccc1C(=O)OCC(=O)Nc1cccc(S(=O)(=O)N2CCCC2)c1,8.9,-7.0,4.3,72.7*,10.4,-13.7,51.9*
Cc1cc(C(=O)COc2ccccc2C(N)=O)c(C)n1C,0.2,-1.2,-4.0,-5.0,8.5,5.2,nt
CN(C)S(=O)(=O)c1cccc(C(=O)OCC(=O)NCc2ccccc2)c1,2.4,0.2,15.1,29.9*,3.8,-1.3,13.0
COC(=O)C1CN(Cc2cn(Cc3ccc(Cl)cc3)nn2)CCS(=O)(=O)N1Cc1ccc(F)cc1 (stereo unspecified),nt,-4.3,nt,nt,nt,nt,nt
O=C(COC(=O)/C=C/c1ccccc1)NCC1CCCO1 (stereo unspecified),2.9,6.8,10.5,37.2*,-0.8,5.3,22.7
COc1ccc(S(=O)(=O)Nc2ccccc2C(=O)N2CCOCC2)cc1C,1.9,3.3,-5.1,-11.3,0.8,11.4,nt
COC(=O)c1cc(C(=O)c2cc(Br)ccc2O)coc1=N,1.8,-8.0,1.1,30.9*,0.0,-7.8,5.3
O=C(COC(=O)c1ccc(F)c(S(=O)(=O)N2CCOCC2)c1)NC1CCCCC1,2.3,-1.2,2.2,71.2*,-1.4,4.9,60.3*
CC(=O)c1cccc(NC(=O)COC(=O)c2cccc(N3C(=O)c4ccccc4C3=O)c2)c1,-1.1,-2.5,0.9,51.7*,5.8,-17.4,46.1*
O=C(CCc1ccccc1)N[C@H]1/C(=N/O)CCC[C@]12C(=O)N(Cc1ccccc1)c1ccccc12,nt,-6.8,nt,nt,nt,nt,nt
O=C(COC(=O)c1ccc(F)cc1F)Nc1cccc(S(=O)(=O)N2CCOCC2)c1,2.6,-7.0,nt,33.8*,-8.4,1.7,34.7*
COc1ccccc1/C=C/C(=O)OCC(=O)Nc1c(F)cccc1F,-1.9,-4.1,12.4,52.7*,2.9,7.7,63.0*
O=C1c2cccc3cccc(c23)C(=O)N1OS(=O)(=O)c1ccc(Cl)cc1,2.6,2.7,4.7,33.2*,9.7,1.1,34.4*
COC(=O)c1cc(COC(=O)c2ccc(OC)c(S(=O)(=O)N3CCCC3)c2)oc1C,2.1,-4.7,nt,40.8*,8.2,1.1,23.1
O=C(COC(=O)CCc1c[nH]c(=O)[nH]1)Nc1cccc(Cl)c1,-3.1,12.6,-2.8,35.5*,-9.0,-1.8,28.7
